Test [1] is filed under the species Cavia porcellus. Nature of the test: Coronary perfusion pressure of isolated guinea pig heart at dose 0.005 (ug/heart). It is filed as functional. Summed up: (§1)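 Heart perfused via an aortic inflow cannula; coronary perfusion pressure was recorded in that cannula with a pressure transducer. After 30-min stabilization, drug dissolved in perfusion liquid was injected through a side arm over 1 min, at constant volume. Six preparations per compound; mean, SE and percent of basal value were calculated for each dose.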

The species entered for test [2] is Cavia porcellus. As to the kind of experiment: Coronary perfusion pressure of isolated guinea pig heart at dose 0.5 (ug/heart). It is filed as functional. The method in brief: as §1
The species entered for test [3] is Cavia porcellus. Nature of the test: Heart rate of isolated guinea pig heart at dose 0.05 (ug/heart). It is filed as functional. The method in brief: (§2)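 Rate was derived from the left ventricular pressure tracing of the perfused heart. Drug dissolved in perfusion liquid was given as a 1-min side-arm injection into the aortic inflow cannula after 30-min stabilization, at constant volume. Six preparations per compound; values expressed as mean, SE and percent of basal for each dose.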

The species entered for test [4] is Cavia porcellus. Nature of the test: Coronary perfusion pressure of isolated guinea pig heart at dose 0.05 (ug/heart). It is filed as functional. Summed up: as §1
Test [5] is filed under the species Cavia porcellus. Nature of the test: Left ventricular pressure of isolated guinea pig heart at dose 5 (ug/heart). It is filed as functional, Cardiac ventricle. The method in brief: (§3)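 Perfused heart, 30-min stabilization, then a 1-min constant-volume injection of drug dissolved in perfusion liquid via a side arm of the aortic inflow cannula. Six preparations per compound; mean, SE and percent of basal value were calculated for each dose.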

Test [6] is filed under the species Cavia porcellus. Nature of the test: Left ventricular pressure of isolated guinea pig heart at dose 0.005 (ug/heart). It is filed as functional, Cardiac ventricle. The method in brief: as §3
Test [7] is filed under the species Cavia porcellus. Nature of the test: Heart rate of isolated guinea pig heart at dose 5 (ug/heart). It is filed as functional. The method in brief: as §2
The species named for test [8] is Cavia porcellus. As to the kind of experiment: Coronary perfusion pressure of isolated guinea pig heart at dose 5 (ug/heart). It is filed as functional. Summed up:
as §1

The species named for test [9] is Cavia porcellus. As to the kind of experiment: Heart rate of isolated guinea pig heart at dose 0.005 (ug/heart). It is filed as functional. The method in brief:
as §2

For test [10], the species on record is Cavia porcellus. As to the kind of experiment: Left ventricular pressure of isolated guinea pig heart at dose 0.5 (ug/heart). It is filed as functional, Cardiac ventricle. Summed up:
as §3

The species entered for test [11] is Cavia porcellus. Nature of the test: Left ventricular pressure of isolated guinea pig heart at dose 0.05 (ug/heart). It is filed as functional, Cardiac ventricle. Summed up:
as §3

The species entered for test [12] is Cavia porcellus. Nature of the test: Heart rate of isolated guinea pig heart at dose 0.5 (ug/heart). It is filed as functional. The method in brief: as §2
The species named for test [13] is Cavia porcellus. Nature of the test: Coronary perfusion pressure of isolated guinea pig heart at dose 5 ug/heart). It is filed as functional. The method in brief:
as §1

Molecules are shown by their SMILES.

Take `COc1ccc(CCN(C)CCC=C(c2ccccc2)c2ccccc2)cc1OC.O=C(O)C(=O)O`: the CPP stood at 48 mmHg in the test filed under Cavia porcellus [1], 47.3 mmHg in the test filed under Cavia porcellus [2], 51 mmHg in the test listed under Cavia porcellus [4] and 47.3 mmHg in the test filed under Cavia porcellus [8]. Also, the HR in the test filed under Cavia porcellus [3], in the test filed under Cavia porcellus [7], in the test listed under Cavia porcellus [9] and in the test filed under Cavia porcellus [12] was 150 beats min-1 in each case. Moreover, the LVP was found to be 75.7 mmHg in the test filed under Cavia porcellus [5], 75.7 mmHg in the test listed under Cavia porcellus [6], 75.7 mmHg in the test filed under Cavia porcellus [10] and 75.3 mmHg in the test filed under Cavia porcellus [11].

For the compound `COc1ccc(CCN(C)CCCC(C#N)(c2ccc(OC)c(OC)c2)C(C)C)cc1OC` (configuration not stated) [VERAPAMIL], the CPP came out at 51.7 mmHg in the test listed under Cavia porcellus [1], 49.7 mmHg in the test filed under Cavia porcellus [2], 50.3 mmHg in the test listed under Cavia porcellus [4] and 48.8 mmHg in the test filed under Cavia porcellus [8]. For the same compound, the HR is on record as 203.8 beats min-1 in the test filed under Cavia porcellus [3], 188 beats min-1 in the test listed under Cavia porcellus [7], 210 beats min-1 in the test filed under Cavia porcellus [9] and 200.3 beats min-1 in the test listed under Cavia porcellus [12]. The LVP is on record as 13 mmHg in the test filed under Cavia porcellus [5], 25.7 mmHg in the test listed under Cavia porcellus [6], 21.5 mmHg in the test filed under Cavia porcellus [10] and 24 mmHg in the test listed under Cavia porcellus [11].

For the compound `COc1ccc(CCN(C)CCCC2(C#N)c3ccccc3-c3ccccc32)cc1OC.O=C(O)C(=O)O`, the CPP in the test filed under Cavia porcellus [1] was 44.2 mmHg; in the test listed under Cavia porcellus [2], 42 mmHg; in the test listed under Cavia porcellus [4], 42 mmHg; in the test listed under Cavia porcellus [8], 41.2 mmHg. The HR in the test filed under Cavia porcellus [3] turned out to be 209.7 beats min-1; in the test filed under Cavia porcellus [7], 205 beats min-1; in the test listed under Cavia porcellus [9] it was 211.5 beats min-1; in the test filed under Cavia porcellus [12] it was 206 beats min-1. Further, the LVP in the test listed under Cavia porcellus [5] is reported as 39.5 mmHg; in the test listed under Cavia porcellus [6], 43.3 mmHg; in the test filed under Cavia porcellus [10], 41.3 mmHg; in the test listed under Cavia porcellus [11], 41.7 mmHg.

`COc1ccc(CCN(C)CCCC2(C#N)c3ccccc3-c3ccccc32)cc1OC.[O-][Cl+3]([O-])([O-])O`: the CPP in the test filed under Cavia porcellus [1] was determined as 47.7 mmHg; in the test filed under Cavia porcellus [2] it was 45 mmHg; in the test listed under Cavia porcellus [4], 45.2 mmHg; in the test listed under Cavia porcellus [13], 43.8 mmHg. The HR is given as 208 beats min-1 in the test filed under Cavia porcellus [3], 194.8 beats min-1 in the test listed under Cavia porcellus [7], 213 beats min-1 in the test filed under Cavia porcellus [9] and 203 beats min-1 in the test filed under Cavia porcellus [12]. Also, the LVP in the test listed under Cavia porcellus [5] worked out at 38.5 mmHg; in the test filed under Cavia porcellus [6], 47.2 mmHg; in the test filed under Cavia porcellus [10], 38.7 mmHg; in the test filed under Cavia porcellus [11] it was 41.8 mmHg.

As to `COc1ccc(CCN(C)CCCC(c2ccccc2)(c2ccccc2)C(C)C)cc1OC.O=C(O)C(=O)O`, the CPP in the test listed under Cavia porcellus [1] turned out to be 46.3 mmHg; in the test listed under Cavia porcellus [2], 49.3 mmHg; in the test filed under Cavia porcellus [4], 50 mmHg; in the test listed under Cavia porcellus [8] it was 49.3 mmHg. Moreover, the HR is reported as 154.7 beats min-1 in the test listed under Cavia porcellus [3], 150.7 beats min-1 in the test filed under Cavia porcellus [7], 155.3 beats min-1 in the test listed under Cavia porcellus [9] and 150 beats min-1 in the test filed under Cavia porcellus [12]. Moreover, the LVP in the test listed under Cavia porcellus [5] was found to be 65.3 mmHg; in the test listed under Cavia porcellus [6], 74.3 mmHg; in the test filed under Cavia porcellus [10] it was 66.7 mmHg; in the test filed under Cavia porcellus [11], 65.3 mmHg.

In the case of `COc1ccc(CCN(C)CCCC2c3ccccc3-c3ccccc32)cc1OC.O=C(O)C(=O)O`, the CPP in the test filed under Cavia porcellus [1] came out at 52 mmHg; in the test filed under Cavia porcellus [2], 56 mmHg; in the test filed under Cavia porcellus [4], 52 mmHg; in the test listed under Cavia porcellus [8], 51.3 mmHg. Also, the HR in the test listed under Cavia porcellus [3] amounted to 150 beats min-1; in the test filed under Cavia porcellus [7], 149.3 beats min-1; in the test filed under Cavia porcellus [9], 150 beats min-1; in the test filed under Cavia porcellus [12], 150 beats min-1. The LVP is 89.3 mmHg in the test listed under Cavia porcellus [5], 88.5 mmHg in the test listed under Cavia porcellus [6], 91.2 mmHg in the test filed under Cavia porcellus [10] and 89.5 mmHg in the test listed under Cavia porcellus [11].

Consider `COc1ccc(CCN(C)C/C=C/C2(C(C)C)c3ccccc3-c3ccccc32)cc1OC.O=S(=O)(O)O`, for which the CPP in the test listed under Cavia porcellus [1] was 83.8 mmHg; in the test listed under Cavia porcellus [2], 77 mmHg; in the test filed under Cavia porcellus [4], 82.4 mmHg; in the test filed under Cavia porcellus [8] it was 74.4 mmHg. Also, the HR in the test listed under Cavia porcellus [3] stood at 177.8 beats min-1; in the test filed under Cavia porcellus [7], 176.6 beats min-1; in the test filed under Cavia porcellus [9], 182.6 beats min-1; in the test filed under Cavia porcellus [12], 180.6 beats min-1. The LVP in the test listed under Cavia porcellus [5] worked out at 43.2 mmHg; in the test listed under Cavia porcellus [6], 43.2 mmHg; in the test listed under Cavia porcellus [10], 44 mmHg; in the test listed under Cavia porcellus [11], 43.2 mmHg.

On to `COc1ccc(CCN(C)CCCC(c2ccccc2)c2ccccc2)cc1OC.O=C(O)C(=O)O`, for which the CPP in the test filed under Cavia porcellus [1] was 48 mmHg; in the test listed under Cavia porcellus [2], 48.7 mmHg; in the test filed under Cavia porcellus [4], 48 mmHg; in the test filed under Cavia porcellus [8] it was 47.3 mmHg. In addition, the HR in the test listed under Cavia porcellus [3], in the test listed under Cavia porcellus [7], in the test filed under Cavia porcellus [9] and in the test listed under Cavia porcellus [12] was 152 beats min-1 each time. Further, the LVP was 66.7 mmHg in the test listed under Cavia porcellus [5], 67.5 mmHg in the test listed under Cavia porcellus [6], 67.4 mmHg in the test filed under Cavia porcellus [10] and 67.5 mmHg in the test filed under Cavia porcellus [11].

Turning to `COc1ccc(CCN(C)CCC=C2c3ccccc3-c3ccccc32)cc1OC.O=C(O)C(=O)O`, the CPP in the test listed under Cavia porcellus [1] is listed as 50 mmHg; in the test filed under Cavia porcellus [2] it was 51 mmHg; in the test filed under Cavia porcellus [4], 50 mmHg; in the test listed under Cavia porcellus [8], 51 mmHg. Besides, the HR was found to be 210 beats min-1 in the test filed under Cavia porcellus [3], 208 beats min-1 in the test listed under Cavia porcellus [7], 210 beats min-1 in the test filed under Cavia porcellus [9] and 208 beats min-1 in the test listed under Cavia porcellus [12]. In addition, the LVP is given as 54 mmHg in the test listed under Cavia porcellus [5], 53 mmHg in the test listed under Cavia porcellus [6], 54 mmHg in the test listed under Cavia porcellus [10] and 53 mmHg in the test filed under Cavia porcellus [11].

`COc1ccc(CCN(C)CCCC(C#N)(c2ccccc2)c2ccccc2)cc1OC.[O-][Cl+3]([O-])([O-])O`: the CPP stood at 73 mmHg in the test filed under Cavia porcellus [1], 71.2 mmHg in the test filed under Cavia porcellus [2], 72.6 mmHg in the test filed under Cavia porcellus [4] and 68.7 mmHg in the test listed under Cavia porcellus [8]. For the same compound, the HR in the test listed under Cavia porcellus [3] was 160.2 beats min-1; in the test filed under Cavia porcellus [7], 158.3 beats min-1; in the test listed under Cavia porcellus [9], 162 beats min-1; in the test filed under Cavia porcellus [12], 159.8 beats min-1. For the same compound, the LVP worked out at 26.8 mmHg in the test filed under Cavia porcellus [5], 31.6 mmHg in the test listed under Cavia porcellus [6], 27.8 mmHg in the test filed under Cavia porcellus [10] and 28.6 mmHg in the test filed under Cavia porcellus [11].

As to `COc1ccc(CCN(C)CCCC2(C(C)C)c3ccccc3-c3ccccc32)cc1OC.O=S(=O)(O)O`, the CPP in the test filed under Cavia porcellus [1] is 76.4 mmHg; in the test filed under Cavia porcellus [2], 78.4 mmHg; in the test filed under Cavia porcellus [4], 78.6 mmHg; in the test listed under Cavia porcellus [8] it was 78.4 mmHg. Further, the HR in the test listed under Cavia porcellus [3] is 209 beats min-1; in the test listed under Cavia porcellus [7], 204.4 beats min-1; in the test filed under Cavia porcellus [9], 211 beats min-1; in the test filed under Cavia porcellus [12], 207 beats min-1. Further, the LVP in the test filed under Cavia porcellus [5] was determined as 36 mmHg; in the test filed under Cavia porcellus [6], 38.4 mmHg; in the test listed under Cavia porcellus [10], 37 mmHg; in the test listed under Cavia porcellus [11], 38 mmHg.

The record behind these values is ChEMBL document CHEMBL1122840, “SAR studies in the field of calcium(II) antagonists. Effect of modifications at the tetrasubstituted carbon of verapamil-like compounds” (1985).
